Activity calls are given as the source filed them. The rule behind the calls is not given here.
Experiments:
HCT-116 [1] = assay: Induction of autophagy in human HCT116 cells assessed as accumulation of LC3-2 at 20 uM after 24 hrs in presence of bafilomycin A1 by Western blot analysis; assay type: functional, cell-based
Method in brief: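 HCT116 cells were exposed 24 h to 20 μM compound, 2.5 nM bafilomycin A1, or both together. LC3-II was measured by Western blot with β-actin as internal standard. Blots are representative of three separate determinations.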

HCT-116 [2] = assay: Induction of apoptosis in human HCT116 cells assessed as increase in cytochrome c levels in cytosol after 48 hrs by Western blot analysis; assay type: functional, cell-based
[3] = Toxicity in BALB/c-nu mouse xenografted with human HCT116 cells assessed as change in body weight at 2.5 to 5 mg/kg, ip administered three times per week for 28 days measured during compound dosing relative to control; assay type: organism-based; details: in vivo, 672 h
Method in brief: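 Nude mice carried subcutaneous flank HCT116 implants (2 × 10^6 cells in 200 μL medium). At about 200 mm3 they were randomised into groups of five. Compound at 2.5 or 5 mg/kg in saline with 0.5% Tween 80 was given ip three times weekly for 4 weeks; controls received vehicle. Body weight was monitored throughout for toxicity.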

## C[C@H]1CC[C@@]2(OC1)O[C@H]1C[C@H]3[C@@H]4CC=C5C[C@@H](O)C[C@@H](O[C@@H]6O[C@H](C)[C@H](O)[C@H](O[C@@H]7OC[C@@H](O)[C@H](O)[C@H]7O)[C@H]6O[C@@H]6O[C@H](CO)[C@@H](O)[C@H](O)[C@H]6O)[C@]5(C)[C@H]4CC[C@]3(C)[C@H]1[C@@H]2C
HCT-116 [1]
  Activity: Active
HCT-116 [2]
  Activity: Dose-dependent effect
[3]
  Activity: Non-Toxic
